Results published in ChEMBL document CHEMBL1828538, “Synthesis and pharmacological evaluation of indole-based sigma receptor ligands” (Eur J Med Chem, 2011).
The source made the active and inactive calls. The rule behind the calls is not given here.

Experiments:
[1] = Displacement of radioligand from adrenergic alpha2 receptor assessed as 50% receptor inhibition at 10^-7 M
Summary of the method: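 Part of a contracted (NovaScreen) panel of 64 radioligand/enzyme assays, with the test compound run at 10⁻⁵ M and 10⁻⁷ M. Each assay was scored by whether radioligand displacement exceeded 50% at each concentration.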

D(2) dopamine receptor = D(2) dopamine receptor (Homo sapiens, UniProt P14416); assay: Displacement of [3H]YM-09151-2 from human D2 receptor expressed in CHO cells; type: cell-based
Summary of the method: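 CHOp-D2 or CHOp-D3 cells were labelled with 0.2–0.5 nM [3H]YM-09151-2, and nonspecific binding was set with 1 μM chlorpromazine. Ki was from standard competition conditions, as mean ± SEM of replicate assays.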

[2] = target: T1, 5-hydroxytryptamine receptor 1A (Homo sapiens, UniProt P08908); assay: Displacement of [3H]8-OH-DPAT from human 5HT1A receptor expressed in HEK cells; type: cell-based, HEK293
T1 sequence (P08908 whole entry): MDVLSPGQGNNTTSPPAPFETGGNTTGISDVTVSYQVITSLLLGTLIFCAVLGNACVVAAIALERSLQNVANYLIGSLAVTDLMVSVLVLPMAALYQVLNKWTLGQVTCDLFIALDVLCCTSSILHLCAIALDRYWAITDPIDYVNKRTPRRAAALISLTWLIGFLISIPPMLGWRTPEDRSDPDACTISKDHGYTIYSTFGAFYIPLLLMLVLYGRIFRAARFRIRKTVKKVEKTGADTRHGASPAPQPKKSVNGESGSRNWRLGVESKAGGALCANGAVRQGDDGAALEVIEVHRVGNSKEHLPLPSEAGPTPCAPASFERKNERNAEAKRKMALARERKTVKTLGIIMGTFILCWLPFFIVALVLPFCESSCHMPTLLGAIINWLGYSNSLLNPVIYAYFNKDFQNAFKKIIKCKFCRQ
Summary of the method: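 Assay used HEK-h5-HT1A cells with 0.5 nM [3H]8-OH-DPAT, and nonspecific binding defined by 1 μM dihydroergotamine. Ki came from standard competition conditions, as mean ± SEM of replicate assays.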

D(2) dopamine receptor, sequence (P14416 whole entry): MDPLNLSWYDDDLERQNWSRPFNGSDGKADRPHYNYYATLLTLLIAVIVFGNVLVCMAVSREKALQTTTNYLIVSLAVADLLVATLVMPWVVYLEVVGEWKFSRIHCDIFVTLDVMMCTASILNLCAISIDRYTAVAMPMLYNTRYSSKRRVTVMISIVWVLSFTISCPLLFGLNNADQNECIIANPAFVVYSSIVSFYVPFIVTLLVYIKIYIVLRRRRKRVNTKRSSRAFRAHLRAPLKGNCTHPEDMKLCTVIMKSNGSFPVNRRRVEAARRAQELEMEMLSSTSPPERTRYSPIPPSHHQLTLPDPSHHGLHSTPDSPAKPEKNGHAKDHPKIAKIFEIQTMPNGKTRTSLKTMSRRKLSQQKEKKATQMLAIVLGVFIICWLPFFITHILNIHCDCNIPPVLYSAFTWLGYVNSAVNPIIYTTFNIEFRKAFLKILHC

Compound: COc1cc2c(cc1OC)CN(CCCCn1cc(-c3ccc(F)cc3)c3ccccc31)CC2
- inhibition [1]: inactive
- Ki (D(2) dopamine receptor): 870 nM
- Ki [2]: 1510 nM
